Experimental data reported in ChEMBL document CHEMBL4359826, “Preparation of bivalent agonists for targeting the mu opioid and cannabinoid receptors” (Eur J Med Chem, 2019).
Active and inactive are the calls of the source. The calls are words filed in the database; no cut-off is given here.

Columns and labels:
[1] = biological target: T1, Cannabinoid receptor (Rattus norvegicus) (UniProt Q9QZN9+P20272); assay: Antagonist activity at CB1R/CB2R in Wistar rat brain membranes at 10 uM in presence of JWH-018 after 60 mins by [35S]-GTPgammaS binding assay relative to control; type: functional, cell membranes
T1 sequence (P20272 whole entry, looked up, one chain of several): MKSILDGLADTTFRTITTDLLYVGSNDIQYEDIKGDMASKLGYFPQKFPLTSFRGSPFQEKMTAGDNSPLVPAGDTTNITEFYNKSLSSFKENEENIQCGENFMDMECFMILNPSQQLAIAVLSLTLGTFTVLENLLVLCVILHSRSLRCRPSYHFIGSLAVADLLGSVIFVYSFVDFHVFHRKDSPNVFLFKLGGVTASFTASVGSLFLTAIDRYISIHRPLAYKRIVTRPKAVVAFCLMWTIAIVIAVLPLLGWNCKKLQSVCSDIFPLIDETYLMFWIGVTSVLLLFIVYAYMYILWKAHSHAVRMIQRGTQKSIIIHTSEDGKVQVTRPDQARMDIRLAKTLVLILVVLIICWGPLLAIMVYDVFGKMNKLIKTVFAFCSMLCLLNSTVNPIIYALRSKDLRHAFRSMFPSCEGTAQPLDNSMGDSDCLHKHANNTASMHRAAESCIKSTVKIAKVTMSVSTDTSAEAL
Procedure, shortened: (§1)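 Rat brain membranes (30 µg protein/tube) incubated 60 min at 30 °C with 0.05 nM [35S]GTPγS and ligand at 10^-10–10^-5 M. Buffer: 50 mM Tris-HCl pH 7.4 with 30 µM GDP, 100 mM NaCl, 3 mM MgCl2, 1 mM EGTA. […] Nonspecific binding taken with 10 µM GTPγS; basal set as 100%. Filtration and scintillation counting; n≥3.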

[2] = biological target: T2, Cannabinoid receptor 2 (Rattus norvegicus) (UniProt Q9QZN9); assay: Displacement of [3H]JWH-018 from CB2R in Wistar rat brain membranes at 10 uM after 60 mins by liquid scintillation analysis relative to control; type: cell membranes
T2 sequence (whole entry): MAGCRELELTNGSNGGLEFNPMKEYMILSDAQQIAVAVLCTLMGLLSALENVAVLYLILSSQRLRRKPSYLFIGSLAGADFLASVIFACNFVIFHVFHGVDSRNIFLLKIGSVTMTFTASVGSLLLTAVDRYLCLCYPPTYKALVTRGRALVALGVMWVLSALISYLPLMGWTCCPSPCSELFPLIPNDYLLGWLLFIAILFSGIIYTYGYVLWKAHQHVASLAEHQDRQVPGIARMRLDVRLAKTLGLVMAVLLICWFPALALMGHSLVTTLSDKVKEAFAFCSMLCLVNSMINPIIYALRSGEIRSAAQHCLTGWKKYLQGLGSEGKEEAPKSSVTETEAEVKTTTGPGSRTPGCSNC
Procedure, shortened: (§2)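 Whole rat brain membranes (cerebellum removed; 0.3–0.5 mg/mL protein) in 50 mM Tris-HCl pH 7.4 with 2.5 mM EGTA, 5 mM MgCl2 and 0.5 mg/mL fatty-acid-free BSA, 30 °C. Kinetics used 0.6 nM [3H]JWH-018: association over 0–90 min, dissociation started with 10 µM JWH-018 after 60 min. Saturation over 0.5–35 nM. Competitors at 10^-11–10^-5 M, 60 min. Nonspecific binding with 10 µM JWH-018. Filtration onto PEI-soaked GF/B filters; n≥3.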

Cannabinoid receptor [3] = biological target: T3, Cannabinoid receptor (Rattus norvegicus, UniProt Q9QZN9+P20272); assay: Displacement of [3H]JWH-018 from CB1R/CB2R in Wistar rat brain membranes after 60 mins by liquid scintillation analysis; type: cell membranes
Rattus norvegicus [4] = species on record: Rattus norvegicus; settings: Wistar, Brain, Membranes, at 10 µM
Cannabinoid receptor [5] = biological target: T3, Cannabinoid receptor; type: cell membranes, Wistar, Brain, Membranes
[6] = Agonist activity at MOR/CB1R/CB2R receptor in Wistar rat brain membranes after 60 mins by [35S]-GTPgammaS binding assay; type: cell membranes
[7] = biological target: T1, Cannabinoid receptor (Rattus norvegicus); assay: Displacement of [3H]JWH-018 from CB1R/CB2R in Wistar rat brain membranes at 10 uM after 60 mins by liquid scintillation analysis; type: cell membranes; procedure, shortened: as §2
Mu-type opioid receptor = Mu-type opioid receptor (Rattus norvegicus, UniProt P33535); assay: Displacement of [3H]DAMGO from MOR in Wistar rat brain membranes after 60 mins by liquid scintillation analysis; type: cell membranes
Mu-type opioid receptor, sequence (P33535 whole entry): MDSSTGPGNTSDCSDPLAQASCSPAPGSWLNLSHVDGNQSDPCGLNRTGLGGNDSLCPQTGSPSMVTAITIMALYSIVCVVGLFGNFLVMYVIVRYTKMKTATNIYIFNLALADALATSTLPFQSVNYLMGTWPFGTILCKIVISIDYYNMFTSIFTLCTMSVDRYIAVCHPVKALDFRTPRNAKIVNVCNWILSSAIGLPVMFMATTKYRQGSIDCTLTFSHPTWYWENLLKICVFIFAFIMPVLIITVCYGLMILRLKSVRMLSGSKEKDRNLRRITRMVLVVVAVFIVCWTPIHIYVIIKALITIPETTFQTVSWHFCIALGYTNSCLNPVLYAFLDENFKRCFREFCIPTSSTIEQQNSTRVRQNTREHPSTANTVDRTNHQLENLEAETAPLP

[8] = biological target: Kappa-type opioid receptor (Cavia porcellus, UniProt P41144); type: cell membranes, Brain, Membranes
Kappa-type opioid receptor, sequence (P41144 whole entry): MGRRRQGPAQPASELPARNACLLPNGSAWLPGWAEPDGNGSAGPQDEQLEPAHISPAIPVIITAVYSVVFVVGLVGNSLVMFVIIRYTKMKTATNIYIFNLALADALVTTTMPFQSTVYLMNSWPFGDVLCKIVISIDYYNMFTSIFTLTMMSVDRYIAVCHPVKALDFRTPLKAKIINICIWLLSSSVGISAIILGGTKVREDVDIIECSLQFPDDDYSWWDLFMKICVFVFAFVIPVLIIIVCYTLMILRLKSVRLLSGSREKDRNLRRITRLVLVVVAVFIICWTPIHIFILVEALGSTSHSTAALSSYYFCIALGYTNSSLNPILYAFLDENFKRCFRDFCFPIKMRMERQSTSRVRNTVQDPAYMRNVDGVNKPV

[9] = biological target: Delta-type opioid receptor (Rattus norvegicus, UniProt P33533); assay: Displacement of [3H]Ile5,6-deltorphin-2 from DOR in Wistar rat brain membranes after 60 mins by liquid scintillation analysis; type: cell membranes
Delta-type opioid receptor, sequence (P33533 whole entry): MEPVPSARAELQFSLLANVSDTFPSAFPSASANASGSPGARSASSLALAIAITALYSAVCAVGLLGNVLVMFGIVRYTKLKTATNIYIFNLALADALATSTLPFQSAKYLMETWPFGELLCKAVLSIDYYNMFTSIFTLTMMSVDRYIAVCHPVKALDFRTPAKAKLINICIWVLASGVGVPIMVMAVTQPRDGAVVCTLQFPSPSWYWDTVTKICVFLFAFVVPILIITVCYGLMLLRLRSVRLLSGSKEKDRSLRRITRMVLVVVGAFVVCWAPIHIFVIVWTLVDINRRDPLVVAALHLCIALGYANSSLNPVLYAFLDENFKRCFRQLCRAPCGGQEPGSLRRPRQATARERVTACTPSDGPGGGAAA

[10] = biological target: Mu-type opioid receptor (Rattus norvegicus) (UniProt P33535); assay: Antagonist activity at MOR in Wistar rat brain membranes at 10 uM in presence of oxycodone after 60 mins by [35S]-GTPgammaS binding assay relative to control; type: functional, cell membranes
Mu-type opioid receptor (Rattus norvegicus), sequence (P33535 whole entry): as the sequence (P33535 whole entry) above
Procedure, shortened: (§3)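 Rat brain membranes (30 µg protein/tube) incubated 60 min at 30 °C with 0.05 nM [35S]GTPγS and ligand at 10^-10–10^-5 M. Buffer: 50 mM Tris-HCl pH 7.4 with 30 µM GDP, 100 mM NaCl, 3 mM MgCl2, 1 mM EGTA. Nonspecific binding taken with 10 µM GTPγS; basal set as 100%. Filtration and scintillation counting; n≥3.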

[11] = biological target: Mu-type opioid receptor (Rattus norvegicus) (UniProt P33535); assay: Antagonist activity at MOR in Wistar rat brain membranes at 10 uM in presence of Tyr-D-Ala-Gly-Phe-NH2 after 60 mins by [35S]-GTPgammaS binding assay relative to control; type: functional, cell membranes; procedure, shortened: as §3
Rattus norvegicus [12] = species on record: Rattus norvegicus; assay: Antagonist activity at MOR/CB1R/CB2R in Wistar rat brain membranes at 10 uM in presence of N-[6-[[2-[[(4R,4aS,7aR,12bS)-4a-hydroxy-9-methoxy-3-methyl-2,4,5,6,7a,13-hexahydro-1H-4,12-methanobenzofuro[3,2-e]isoquinoline-7-ylidene]amino]oxyacetyl]amino]hexyl]-6-[3-(naphthalene-1-carbonyl)indol-1-yl]hexanamide after 60 mins by [35S]-GTPgammaS binding assay relative to control; type: cell membranes; procedure, shortened: as §1
Rattus norvegicus [13] = species on record: Rattus norvegicus; assay: Antagonist activity at MOR/CB1R/CB2R in Wistar rat brain membranes at 10 uM in presence of (S)-N-((2R,8S)-18-(3-(1-naphthoyl)-1H-indol-1-yl)-8-benzyl-3,6,9,12-tetraoxo-4,7,10,13-tetraazaoctadecan-2-yl)-2-amino-3-(4-hydroxyphenyl)propanamide after 60 mins by liquid scintillation analysis relative to control; type: cell membranes; procedure, shortened: as §1

`COc1ccc(C(=O)c2c(C)n(CCN3CCOCC3)c3cc(I)ccc23)cc1` showed an Emax [1] of 100%, an Activity [2] of 70% and a Ki (Cannabinoid receptor [3]) of 27 nM.
For `CC(=O)NCCCCCn1cc(C(=O)c2cccc3ccccc23)c2ccccc21`, the Emax (Rattus norvegicus [4]) was 83%, the Ki (Cannabinoid receptor [5]) was 149 nM and the Ki (Cannabinoid receptor [3]) was 145 nM. For the same molecule, the EC50 [6] was 2150 nM.
With `NC(=O)[C@H](Cc1ccccc1)NC(=O)[C@H](Cc1ccccc1)NC(=O)[C@@H]1CCCN1C(=O)[C@@H](N)Cc1ccc(O)cc1` the Activity [7] was “inactive”.
With `C=CCN1CC[C@]23c4c5ccc(O)c4O[C@H]2C(=O)CC[C@@]3(O)[C@H]1C5` the Activity [7] was “inactive”.
For `CCCCCn1cc(C(=O)c2cccc3ccccc23)c2cc(Br)ccc21`, the Ki (Cannabinoid receptor [3]) was 59 nM.
Work on `NCCCCCn1cc(C(=O)c2cccc3ccccc23)c2ccccc21` yielded an Emax (Rattus norvegicus [4]) of 102%, a Ki (Cannabinoid receptor [5]) of 269 nM and a Ki (Cannabinoid receptor [3]) of 190 nM.
With H-RVDPVNFKLLSH-OH the Ki (Cannabinoid receptor [3]) was > 10000 nM.
For `Cc1c(C(=O)NN2CCCCC2)nn(-c2ccc(Cl)cc2Cl)c1-c1ccc(Cl)cc1`, the Emax [1] was 100%.
Molecule `COc1ccc2c3c1O[C@H]1/C(=N\OCC(=O)NCCCCCCN)CC[C@@]4(O)[C@@H](C2)N(C)CC[C@]314` has an Emax (Rattus norvegicus [4]) of 111%, a Ki (Mu-type opioid receptor) of 41 nM and a Ki [8] of 380 nM. It also gave an EC50 [6] of 305 nM and a Ki [9] of 659 nM.
`O=C(O)CCCCCn1cc(C(=O)c2cccc3ccccc23)c2ccccc21` gave an Emax (Rattus norvegicus [4]) of 81%, a Ki (Cannabinoid receptor [5]) of 205 nM and a Ki (Cannabinoid receptor [3]) of 247 nM. The EC50 [6] was 4220 nM.
`COc1ccc2c3c1O[C@H]1/C(=N\OCC(=O)NCCNC(=O)CCCCCn4cc(C(=O)c5cccc6ccccc56)c5ccccc54)CC[C@@]4(O)[C@@H](C2)N(C)CC[C@]314` gave an Emax (Rattus norvegicus [4]) of 100%, an Emax [10] of 101% and an Emax [1] of 107%. It also gave a Ki (Cannabinoid receptor [5]) of 9.3 nM, a Ki (Mu-type opioid receptor) of 33 nM and a Ki (Cannabinoid receptor [3]) of 255 nM. It also gave a Ki [8] of 337 nM, an Emax [11] of 102% and an Emax (Rattus norvegicus [12]) of 102%. The Emax (Rattus norvegicus [13]) was 103% and the Ki [9] was 623 nM.
Molecule `CC(C)C[C@H](NC(=O)[C@H](Cc1ccccc1)NC(=O)[C@H](CCCCN)NC(=O)[C@H](Cc1ccccc1)NC(=O)[C@H](CC(N)=O)NC(=O)[C@@H](NC(=O)[C@@H]1CCCN1)C(C)C)C(=O)N[C@@H](CO)C(=O)N[C@@H](Cc1cnc[nH]1)C(=O)O` [HEMOPRESSIN] has a Ki (Cannabinoid receptor [3]) of 2793 nM.
